Laboratory results reported in ChEMBL document CHEMBL4373686, “Methyl sulfonamide substituents improve the pharmacokinetic properties of bicyclic 2-pyridone based Chlamydia trachomatis inhibitors” (Medchemcomm, 2019).

Test system: HeLa 229
Experiment: Cytotoxicity against human HeLa 229 cells assessed as cell viability at 10 uM after 48 hrs resazurin dye based fluorescence method relative to control
Conditions: hela 229, 48 h
Outline: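 HeLa cells in colorless DMEM with 10% FBS, compound in 0.5% DMSO for 48 h; resazurin added, 3 h at 37 °C, 5% CO2, dark; fluorescence ex 535/em 595 nm; triplicate wells as percent of DMSO control.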

Q: For `CS(=O)(=O)Nc1c(Cc2cccc3ccccc23)cc(=O)n2c1SCC2n1cc(-c2ccccc2)nn1` (racemic), which Activity is on record?
A: Its Activity is 91%.

Q: How did the Activity turn out when `COc1c(Cc2cccc3ccccc23)c(N)c(=O)n2c1SCC2C(=O)Nc1ccccc1` (racemic) was run?
A: The Activity was 94%.

Q: Which Activity does the source give for `CN(C)c1c(Cc2cccc3ccccc23)cc(=O)n2c1SCC2C(=O)Nc1ccccc1` (racemic) here?
A: Its Activity is 92%.

Test system: Chlamydia trachomatis
Experiment: (§1) Antibacterial activity against Chlamydia trachomatis 434/Bu serovar L2/ATCC VR-902B in HeLa 229 cells infected with cell lysates from 48 hrs at 1 uM compound treated HeLa 229 cells with Chlamydia trachomatis infection assessed as inhibition of reinfection and measured after 48 hrs post re-infection by DAPI staining based arrayscan automated microscopic method relative to control
Type: functional, organism-based
Conditions: not given
Outline: (§2)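 HeLa 229 cells infected with C. trachomatis L2 EBs at MOI 0.3–0.5; compound added in RPMI 1 h post infection; 44–48 h, then water lysis. 10-fold serial dilutions of lysate reinfect fresh HeLa; 44–46 h, methanol fixed, anti-Chlamydia/FITC antibody plus DAPI stain, IFUs counted by automated microscopy; % IFU versus DMSO control; three independent experiments, duplicates.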

Q: `CN(C)c1c(Cc2cccc3ccccc23)cc(=O)n2c1SCC2C(=O)Nc1ccccc1` (racemic) was tested. Which inhibition did it give?
A: Its inhibition is 78%.

Test system: Chlamydia trachomatis
Experiment: as §1, with “2.5” for “1”
Type: functional, organism-based
Conditions: not given
Outline: as §2

Q: How did the inhibition turn out when `CS(=O)(=O)Nc1c(Cc2cccc3ccccc23)cc(=O)n2c1SCC2n1cc(-c2ccccc2)nn1` (racemic) was run?
A: Its inhibition is 88%.

Q: `COc1c(Cc2cccc3ccccc23)c(N)c(=O)n2c1SCC2C(=O)Nc1ccccc1` (racemic) was tested. Which inhibition did it give?
A: The inhibition was 25%.

Q: How did the inhibition turn out when `CN(C)c1c(Cc2cccc3ccccc23)cc(=O)n2c1SCC2C(=O)Nc1ccccc1` (racemic) was run?
A: The inhibition was 94%.
